# Experimental data reported in ChEMBL document CHEMBL3421570, “Combinatorial Libraries As a Tool for the Discovery of Novel, Broad-Spectrum Antibacterial Agents Targeting the ESKAPE Pathogens” (J Med Chem, 2015).
# pIC50: −log10 of the molar value. Active and inactive are the calls of the source. No cut-off for these calls is given here.
# Legend:
# [1] = Induction of hemolysis in human RBC at 10 uM incubated for 15 mins; type: cell-based, Erythrocyte; details: red blood cells, read-out: Activity
# Summary of the method: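 Human RBCs from whole blood, resuspended 20% v/v in HA buffer (NaCl, CaCl2), compound 10 μM, 15 min at 37°C. Centrifuged 5,500 g for 1 min, supernatant OD543 read. Percent hemolysis against DMF vehicle (0%) and 1.0% Triton X-100 (100%); triplicate.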
# Enterococcus faecium [2] = test: Bactericidal activity against Enterococcus faecium after 24 hrs; type: functional
# Acinetobacter baumannii [3] = test: Antimicrobial activity against Acinetobacter baumannii assessed as inhibition of microbial growth after 24 hrs; type: functional
# Summary of the method: (§1)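 Broth microdilution against multidrug-resistant clinical ESKAPE isolates. Overnight cultures (TSB for Gram-positives, LB for Gram-negatives) diluted 1:1000 in fresh medium, compound in DMF (≤2.0% DMF) added at decreasing concentrations, 37°C.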
# Enterococcus faecium [4] = test: Antibiofilm activity against Enterococcus faecium incubated for 24 hrs followed by biofilm resuspension in PBS and measured after 24 hrs; type: functional
# Summary of the method: (§2)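 Biofilms grown 24 h in 96-well plates from overnight cultures standardized to OD600 0.5 in fresh medium (human serum only for S. aureus; TSB for Gram-positives, LB for Gram-negatives). Medium then replaced with fresh medium containing a concentration range above and below MIC, 37°C overnight. After 24 h biofilm resuspended in PBS, serially diluted, plated in duplicate, CFU counted after 24 h at 37°C. Activity relative to untreated; three technical replicates; MBEC50 reported.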
# Staphylococcus aureus [5] = test: Induction of spontaneous mutation in Staphylococcus aureus at 2 to 10 MIC; type: functional, organism-based
# Enterobacter cloacae [6] = test: Antibiofilm activity against Enterobacter cloacae incubated for 24 hrs followed by biofilm resuspension in PBS and measured after 24 hrs; type: functional; summary of the method: as §2
# [7] = Selectivity index, ratio of IC50 for human A549 cells to MIC for Acinetobacter baumannii
# [8] = Cytotoxicity against human A549 cells assessed as cell viability recovery up to 100 uM after 48 hrs by MTT assay; type: cell-based; details: read-out: Activity
# Summary of the method: (§3)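 A549 cells grown in F-12K with L-glutamine, 10% FBS, 1% penicillin-streptomycin, seeded at 1.0 × 10^5 ml−1, allowed to adhere 24 h (37°C, 5% CO2), then exposed to compound in 45% w/v (2-hydroxypropyl)-β-cyclodextrin vehicle for 48 h. MTT 4 h, formazan solubilized in DMSO, absorbance 540 nm. Percent recovery versus vehicle-only; IC50 derived; at least three independent experiments.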
# Enterobacter cloacae [9] = test: Antimicrobial activity against Enterobacter cloacae assessed as inhibition of microbial growth after 24 hrs; type: functional; summary of the method: as §1
# Klebsiella pneumoniae [10] = test: Induction of spontaneous mutation in Klebsiella pneumoniae at 2 to 10 MIC; type: functional, organism-based
# Staphylococcus aureus [11] = test: Bactericidal activity against methicillin-resistant Staphylococcus aureus at MIC measured after drug wash out after 120 mins by time kill assay; type: functional
# Summary of the method: (§4)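 MRSA from stationary phase was regrown 3 h in TSB and seeded at OD600 0.5. […] After 120 min, cells were centrifuged and washed, serially diluted and plated for CFU. Percent recovery is relative to no-drug controls.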
# Enterococcus faecium [12] = test: Antimicrobial activity against Enterococcus faecium assessed as inhibition of microbial growth after 24 hrs; type: functional; summary of the method: as §1
# Klebsiella pneumoniae [13] = test: Ratio of MIC for Klebsiella pneumoniae measured after 8 cycle passage to MIC for wild type Klebsiella pneumoniae; type: functional
# Enterococcus faecium [14] = test: Induction of spontaneous mutation in Enterococcus faecium at 2 to 10 MIC; type: functional, organism-based
# Acinetobacter baumannii [15] = test: Bactericidal activity against Acinetobacter baumannii after 24 hrs; type: functional
# Staphylococcus aureus [16] = test: Ratio of MIC for Staphylococcus aureus measured after 8 cycle passage to MIC for wild type Staphylococcus aureus; type: functional
# Pseudomonas aeruginosa [17] = test: Induction of spontaneous mutation in Pseudomonas aeruginosa at 2 to 10 MIC; type: functional, organism-based; details: 2 to 10 x MIC
# [18] = Selectivity index, ratio of IC50 for human A549 cells to MIC for Pseudomonas aeruginosa
# Pseudomonas aeruginosa [19] = test: Antibiofilm activity against Pseudomonas aeruginosa incubated for 24 hrs followed by biofilm resuspension in PBS and measured after 24 hrs; type: functional; summary of the method: as §2
# Enterococcus faecium [20] = test: Antimicrobial activity against Enterococcus faecium assessed as inhibition of microbial growth at 45 uM after 24 hrs; type: functional, organism-based
# Summary of the method: (§5)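 Broth microdilution single-concentration read: overnight cultures diluted 1:1000, compound in DMF (≤2.0%) added, 37°C for 24 h, growth inhibition scored visually by lack of turbidity; triplicate. Gram-positives grown in TSB, Gram-negatives in LB.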
# Enterobacter cloacae [21] = test: Bactericidal activity against Enterobacter cloacae after 24 hrs; type: functional
# [22] = Cytotoxicity against human A549 cells assessed as cell viability recovery at 225 uM after 48 hrs by MTT assay; type: cell-based; details: read-out: Activity; summary of the method: as §3
# [23] = Selectivity index, ratio of IC50 for human A549 cells to MIC for Enterococcus faecium
# Enterobacter cloacae [24] = test: Ratio of MIC for Enterobacter cloacae measured after 8 cycle passage to MIC for wild type Enterobacter cloacae; type: functional
# Staphylococcus aureus [25] = test: Antimicrobial activity against Staphylococcus aureus USA300 strain FPR3757 infected in mouse model of lethal peritonitis assessed as mouse survival at 2 uM, im dosed 1 hr post infection and measured after 5 days post infection; type: functional, organism-based
# Summary of the method: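 Mice, six per group, infected i.p. with 1 × 10^8 CFU ml−1 S. aureus USA300 FPR3757 in PBS with 5% mucin. Compound given i.m. at 2 μM 1 h later; vehicle 45% w/v (2-hydroxypropyl)-β-cyclodextrin in water i.v.; vancomycin i.v. as control. Monitored twice daily for 5 days, pre-moribund animals euthanized. Survival compared by log-rank test.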
# Klebsiella pneumoniae [26] = test: Bactericidal activity against Klebsiella pneumoniae after 24 hrs; type: functional
# Pseudomonas aeruginosa [27] = test: Bactericidal activity against Pseudomonas aeruginosa after 24 hrs; type: functional
# Enterobacter cloacae [28] = test: Induction of spontaneous mutation in Enterobacter cloacae at 2 to 10 MIC; type: functional, organism-based
# [29] = Selectivity index, ratio of IC50 for human A549 cells to MIC for Klebsiella pneumoniae
# Pseudomonas aeruginosa [30] = test: Antimicrobial activity against Pseudomonas aeruginosa assessed as inhibition of microbial growth after 24 hrs; type: functional; summary of the method: as §1
# Acinetobacter baumannii [31] = test: Induction of spontaneous mutation in Acinetobacter baumannii at 2 to 10 MIC; type: functional, organism-based
# Acinetobacter baumannii [32] = test: Ratio of MIC for Acinetobacter baumannii measured after 8 cycle passage to MIC for wild type Acinetobacter baumannii; type: functional
# Pseudomonas aeruginosa [33] = test: Antimicrobial activity against Pseudomonas aeruginosa assessed as inhibition of microbial growth at 45 uM after 24 hrs; type: functional, organism-based; summary of the method: as §5
# Klebsiella pneumoniae [34] = test: Antibiofilm activity against Klebsiella pneumoniae incubated for 24 hrs followed by biofilm resuspension in PBS and measured after 24 hrs; type: functional; summary of the method: as §2
# Staphylococcus aureus [35] = test: Antimicrobial activity against Staphylococcus aureus assessed as inhibition of microbial growth after 24 hrs; type: functional; summary of the method: as §1
# Enterobacter cloacae [36] = test: Antimicrobial activity against Enterobacter cloacae assessed as inhibition of microbial growth at 45 uM after 24 hrs; type: functional, organism-based; summary of the method: as §5
# Acinetobacter baumannii [37] = test: Antimicrobial activity against Acinetobacter baumannii assessed as inhibition of microbial growth at 45 uM after 24 hrs; type: functional, organism-based; summary of the method: as §5
# Staphylococcus aureus [38] = test: Bactericidal activity against methicillin-resistant Staphylococcus aureus assessed as cell survival recovery at MIC measured after drug wash out after 120 mins by time kill assay; type: functional; summary of the method: as §4
# Staphylococcus aureus [39] = test: Antibiofilm activity against Staphylococcus aureus incubated for 24 hrs followed by biofilm resuspension in PBS and measured after 24 hrs; type: functional; summary of the method: as §2
# Acinetobacter baumannii [40] = test: Antibiofilm activity against Acinetobacter baumannii incubated for 24 hrs followed by biofilm resuspension in PBS and measured after 24 hrs; type: functional; summary of the method: as §2
# Staphylococcus aureus [41] = test: Effect on bacterial density of methicillin-resistant Staphylococcus aureus at MIC measured over 2 hrs period by time kill assay; type: functional, organism-based
# A549 = test: Cytotoxicity against human A549 cells after 48 hrs by MTT assay; type: cell-based; details: A549, 48 h; summary of the method: as §3
# [42] = Selectivity index, ratio of IC50 for human A549 cells to MIC for Enterobacter cloacae
# [43] = Selectivity index, ratio of IC50 for human A549 cells to MIC for Staphylococcus aureus
# Klebsiella pneumoniae [44] = test: Antimicrobial activity against Klebsiella pneumoniae assessed as inhibition of microbial growth after 24 hrs; type: functional; summary of the method: as §1
# Staphylococcus aureus [45] = test: Antimicrobial activity against Staphylococcus aureus assessed as inhibition of microbial growth at 45 uM after 24 hrs; type: functional, organism-based; summary of the method: as §5
# Klebsiella pneumoniae [46] = test: Antimicrobial activity against Klebsiella pneumoniae assessed as inhibition of microbial growth at 45 uM after 24 hrs; type: functional, organism-based; summary of the method: as §5
compound,measurement,setting,value
CCCC[C@H]1CN(CCCC[C@H]2CNC(=N)N2CCc2cccc(C(F)(F)F)c2)C(=N)N1CCCCC1CCCCC1,"hemolysis at 0.25 h, 10 µM",[1],0.34%
same,MBC90,Enterococcus faecium [2],1.7 µM
same,MIC,Acinetobacter baumannii [3],1.5 µM
same,MBEC50,Enterococcus faecium [4],29 µM
same,Activity,Staphylococcus aureus [5],inactive
same,MBEC50,Enterobacter cloacae [6],13 µM
same,Selectivity Index,[7],82
same,viability at 48 h,[8],> 65%
same,MIC,Enterobacter cloacae [9],1.5 µM
same,Activity,Klebsiella pneumoniae [10],inactive
same,fold change (FC),Staphylococcus aureus [11],2.5
same,MIC,Enterococcus faecium [12],1.5 µM
same,Ratio,Klebsiella pneumoniae [13],<=8
same,Activity,Enterococcus faecium [14],inactive
same,MBC90,Acinetobacter baumannii [15],2.8 µM
same,Ratio,Staphylococcus aureus [16],2
same,Activity,Pseudomonas aeruginosa [17],inactive
same,Selectivity Index,[18],82
same,MBEC50,Pseudomonas aeruginosa [19],31 µM
same,growth inhibition (GI),Enterococcus faecium [20],Active
same,MBC90,Enterobacter cloacae [21],4.1 µM
same,"viability at 48 h, 225 µM",[22],> 50%
same,Selectivity Index,[23],82
same,Ratio,Enterobacter cloacae [24],<=8
same,Activity,Staphylococcus aureus [25],Active
same,MBC90,Klebsiella pneumoniae [26],4 µM
same,MBC90,Pseudomonas aeruginosa [27],2.3 µM
same,Activity,Enterobacter cloacae [28],inactive
same,Selectivity Index,[29],82
same,MIC,Pseudomonas aeruginosa [30],1.5 µM
same,Activity,Acinetobacter baumannii [31],inactive
same,Ratio,Acinetobacter baumannii [32],<=8
same,growth inhibition (GI),Pseudomonas aeruginosa [33],Active
same,MBEC50,Klebsiella pneumoniae [34],4.7 µM
same,MIC,Staphylococcus aureus [35],1.5 µM
same,growth inhibition (GI),Enterobacter cloacae [36],Active
same,growth inhibition (GI),Acinetobacter baumannii [37],Active
same,Survival,Staphylococcus aureus [38],0.2%
same,MBEC50,Staphylococcus aureus [39],2.2 µM
same,MBEC50,Acinetobacter baumannii [40],16 µM
same,Activity,Staphylococcus aureus [41],inactive
same,pIC50,A549,3.90
same,Selectivity Index,[42],82
same,Selectivity Index,[43],82
same,MIC,Klebsiella pneumoniae [44],1.5 µM
same,growth inhibition (GI),Staphylococcus aureus [45],Active
same,growth inhibition (GI),Klebsiella pneumoniae [46],Active
